This is an account of results in ChEMBL document CHEMBL4402570, “Discovery and Optimization of Novel Pyrazolopyrimidines as Potent and Orally Bioavailable Allosteric HIV-1 Integrase Inhibitors” (J Med Chem, 2020).

Structures are written as SMILES.

Series [1] has as its system Human immunodeficiency virus 1. Briefly: Antiviral activity against HIV1 NL4-3 infected in human MT2 cells measured after 3 to 4 days by luciferase reporter gene assay. The format is functional, organism-based. Particulars: Human immunodeficiency virus 1, NL4-3, MT2.
Series [2] in a line: Cytotoxicity against human MT2 cells measured after 4 days by XTT assay. It is filed as cell-based. The method in brief:
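MT-2 cell viability measured by XTT after 4 days of compound exposure, run in parallel with the antiviral assay; CC50 from n ≥ 2 determinations.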
For orientation: Tetrazolium assays rely on reduction of a dye to a coloured formazan, in cell work by metabolically active cells.

The nature of series [3]: Permeability of the compound in pH 7.4 buffer at 100 uM measured after 4 hrs by sandwich-PAMPA. It is filed as ADME. Particulars: read-out: permeability. A digest of the protocol:
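Parallel artificial membrane permeability: compound at 100 μM in donor buffer pH 7.4, permeating to acceptor through artificial membrane over 4 h; donor, acceptor and t0 solutions read by UV plate reader; triplicate.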

Series [4] in a line: Stability of the compound in human liver microsomes assessed as parent compound remaining at 0.5 uM measured after 10 mins in presence of NADPH by LC-MS/MS analysis. The format is ADME, Microsome. Particulars: read-out: Stability. The method in brief: (§1)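 CYP-mediated turnover: 0.5 μM compound with human or rat liver microsomes (1 mg/mL) in 100 mM sodium phosphate pH 7.4, 6.6 mM MgCl2, 37 °C; started with NADPH, DMSO 0.014%. Samples quenched at 0 and 10 min; parent remaining by LC-MS/MS; duplicate.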
Background: Microsomes from liver hold many membrane-bound enzymes, among them those of drug oxidation.

Series [5] is described as follows: Stability of the compound in rat liver microsomes assessed as parent compound remaining at 0.5 uM measured after 10 mins in presence of NADPH by LC-MS/MS analysis. The format is ADME, Microsome. Particulars: read-out: Stability. The method in brief:
as §1

Series [6] in a line: Therapeutic index, ratio of CC50 for human MT2 cells to EC50 for HIV1 NL4-3 infected in human MT2 cells. The format is toxicity, cell-based. Particulars: read-out: Ratio CC50/EC50.
In series [7] the test system is Human immunodeficiency virus 1. Briefly: Antiviral activity against HIV1 NL4-3 infected in human MT2 cells measured after 3 to 4 days in presence of human serum albumin by luciferase reporter gene assay. Particulars: Human immunodeficiency virus 1, NL4-3, MT2. The format is functional, organism-based. A general note: Reporter assays use an easily measured gene product as a stand-in for the process of interest.

Series [8] concerns Human immunodeficiency virus 1. As to the kind of experiment: Selectivity ratio of EC50 for HIV1 NL4-3 infected in human MT2 cells in presence of human serum albumin to EC50 for HIV1 NL4-3 infected in human MT2 cells in absence of human serum albumin. It is filed as functional.
Series [9] can be described thus: Cmax in Sprague-Dawley rat at 1 mg/kg, iv infusion for 10 mins or 5 mg/kg, po administered via gavage by LC-MS/MS analysis. Particulars: in vivo. It is filed as ADME, organism-based. The method in brief: (§2)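 Rats given iv via implanted venous cannula as 10 min infusion, or oral gavage after overnight fast; vehicle 10% dimethylacetamide/90% PEG400 for both routes. Plasma from venous-port blood, treated with CH3CN containing internal standard, analysed by LC-MS/MS; oral plasma levels followed 24 h after 5 mg/kg. Parameters by noncompartmental analysis of concentration-time data.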

A short description of series [10]: Tmax in Sprague-Dawley rat at 1 mg/kg, iv infusion for 10 mins or 5 mg/kg, po administered via gavage by LC-MS/MS analysis. Particulars: in vivo. The format is ADME, organism-based. A digest of the protocol: as §2
Series [11] in a line: AUC (0 to 24 hrs) in Sprague-Dawley rat at 1 mg/kg, iv infusion for 10 mins or 5 mg/kg, po administered via gavage by LC-MS/MS analysis. It is filed as ADME, organism-based. Particulars: in vivo. The method in brief:
as §2

Series [12] can be described thus: Half life in Sprague-Dawley rat at 1 mg/kg, iv infusion for 10 mins or 5 mg/kg, po administered via gavage by LC-MS/MS analysis. The format is ADME, organism-based. Particulars: in vivo. A digest of the protocol:
as §2

Series [13] in a line: Clearance in Sprague-Dawley rat at 1 mg/kg, iv infusion for 10 mins or 5 mg/kg, po administered via gavage by LC-MS/MS analysis. It is filed as ADME, organism-based. Particulars: in vivo. The method in brief: as §2
The nature of series [14]: Volume of distribution at steady state in Sprague-Dawley rat at 1 mg/kg, iv infusion for 10 mins or 5 mg/kg, po administered via gavage by LC-MS/MS analysis. The format is ADME, organism-based. Particulars: in vivo, read-out: Vdss. The method in brief: as §2
The nature of series [15]: Oral bioavailability in Sprague-Dawley rat at 5 mg/kg administered via gavage by LC-MS/MS analysis. It is filed as ADME, organism-based. Particulars: in vivo. The method in brief: as §2

Broadly, the EC50 is the concentration needed to bring the measured effect to its halfway point. A word on the CC50: it is the concentration that lowers cell viability or growth by half. The term Cmax denotes the maximum level reached in the sampled fluid or tissue. By Tmax is commonly meant the time at which the peak concentration occurs. What is called AUC(0-t) is exposure summed from dosing to a finite time, without extrapolation to infinity. A high value points to high exposure. Broadly, the half-life is the time needed for the level to fall by half in the phase considered. A higher half-life goes with slow decline. One may read the bioavailability as dose-corrected exposure relative to a reference, in per cent. Higher therefore signals good availability. As to `COc1ccccc1-c1cccc(-c2cc3nc(C)c([C@H](OC(C)(C)C)C(=O)O)c(-c4cc(F)c5c(c4C)CCCO5)n3n2)c1`, the EC50 in series [1] is 6 nM; in [7] it was 30 nM. The midpoint of cytotoxicity in series [2], the CC50 at 96 h, lay at 23500 nM. The Papp at 4 h, 100 µM in [3] was 76.5 ×10⁻⁶ cm/s. In addition, the remaining at 10 min, 0.5 µM in series [4] and in [5] was 99% in each case. Besides, the selectivity ratio in [6] is 3920. The “Ratio EC50” value in series [8] was found to be 5. Also, the Cmax in [9] came to 1110 nM. Also, the Tmax in [10] worked out at 2.3 h. In series [11], this compound had an AUC(0-t) of 2.99 µM·h. This compound gave a half-life in series [12] of 3 h. This compound also registered a clearance in [13] of 28 mL/min/kg. Moreover, the Vd in series [14] was 1.8 L/kg. Moreover, the bioavailability in [15] turned out to be 59%.

Regarding `Cc1nc2cc(-c3cccc(-c4ccccc4F)c3)nn2c(-c2cc(F)c3c(c2C)CCCO3)c1[C@H](OC(C)(C)C)C(=O)O`, the 50% effective concentration (EC50) in [1] was found to be 3 nM; in series [7], 19 nM. This compound also returned a CC50 at 96 h in series [2] of 19100 nM. In series [3], the Papp at 4 h, 100 µM turned out to be 60.8 ×10⁻⁶ cm/s. Further, the remaining at 10 min, 0.5 µM was determined as 100% in series [4] and 89% in series [5]. For the same compound, in series [6], the selectivity ratio worked out at 6360. For the same compound, the “Ratio EC50” value in series [8] is 6. The compound also displayed a Cmax in series [9] of 803 nM. In addition, the Tmax in series [10] was 2.7 h. This compound registered an AUC(0-t) in [11] of 4.73 µM·h. This compound also had a half-life in series [12] of 2 h. For the same compound, in series [13], the clearance was 13 mL/min/kg. In addition, the Vd in series [14] was determined as 0.7 L/kg. This compound also showed a bioavailability in [15] of 44%.

As to `Cc1ccccc1-c1cccc(-c2cc3nc(C)c([C@H](OC(C)(C)C)C(=O)O)c(-c4cc(F)c5c(c4C)CCCO5)n3n2)c1`, the values for the EC50 in series [1] and in series [7] were 6 nM and 30 nM, respectively. Further, the midpoint of cytotoxicity in [2], the CC50 at 96 h, lay at 28200 nM. In addition, the Papp at 4 h, 100 µM in [3] was 47.1 ×10⁻⁶ cm/s. The remaining at 10 min, 0.5 µM in [4] came out at 95%; in [5] it was 97%. For the same compound, the selectivity ratio in [6] was determined as 4690. In addition, the “Ratio EC50” value in [8] worked out at 5. The Cmax in series [9] was 1290 nM. Moreover, the Tmax in series [10] amounted to 3 h. This compound also registered an AUC(0-t) in series [11] of 6.3 µM·h. For the same compound, the half-life in series [12] was 4.1 h. The clearance in series [13] worked out at 7.1 mL/min/kg. For the same compound, the Vd in series [14] is 0.5 L/kg. The compound further gave a bioavailability in series [15] of 32%.
